# According to ChEMBL document CHEMBL4346662, “Synthesis of novel 7-azaindole derivatives containing pyridin-3-ylmethyl dithiocarbamate moiety as potent PKM2 activators and PKM2 nucleus translocation inhibitors” (Eur J Med Chem, 2019):
# pIC50: −log10 of the molar value. The source made the active and inactive calls. The calls are words filed in the database; no cut-off is given here.
# Experiments:
# Pyruvate kinase PKM [1] = biological target: T1, Pyruvate kinase PKM (Homo sapiens, UniProt P14618); assay: Activation of human recombinant His-tagged PKM2 expressed in Escherichia coli using PEP as substrate measured at 30 sec between 3 and 6 mins in presence of […] by fluorescent pyruvate kinase-lactate dehydrogenase coupled assay
# Method in brief: (§1)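 Pyruvate kinase activity read by fluorescent pyruvate kinase–lactate dehydrogenase coupled assay; AC50 and maximal activation are means of at least two determinations.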
# Target sequence in this assay (P14618 whole entry): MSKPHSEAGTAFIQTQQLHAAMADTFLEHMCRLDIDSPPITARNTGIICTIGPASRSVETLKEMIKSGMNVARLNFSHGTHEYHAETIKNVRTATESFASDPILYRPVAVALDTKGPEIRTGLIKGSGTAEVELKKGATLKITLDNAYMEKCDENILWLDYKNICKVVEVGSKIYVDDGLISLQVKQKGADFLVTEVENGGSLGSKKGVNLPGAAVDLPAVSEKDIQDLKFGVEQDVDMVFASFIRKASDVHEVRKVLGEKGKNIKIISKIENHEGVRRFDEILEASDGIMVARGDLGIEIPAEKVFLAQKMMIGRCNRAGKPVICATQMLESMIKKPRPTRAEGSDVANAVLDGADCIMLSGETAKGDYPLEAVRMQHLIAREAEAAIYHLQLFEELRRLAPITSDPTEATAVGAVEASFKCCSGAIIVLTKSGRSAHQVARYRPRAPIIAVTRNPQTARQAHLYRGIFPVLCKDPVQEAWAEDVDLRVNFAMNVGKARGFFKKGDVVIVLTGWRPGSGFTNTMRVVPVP
# Pyruvate kinase PKM [2] = biological target: T1, Pyruvate kinase PKM; assay: Activation of human recombinant His-tagged PKM2 expressed in Escherichia coli assessed as maximal activity using PEP as substrate measured at 30 sec between 3 and 6 mins in presence of […] by fluorescent pyruvate kinase-lactate dehydrogenase coupled assay relative to control; method in brief: as §1
# Target sequence in this assay (P14618 2-531 limits assumed): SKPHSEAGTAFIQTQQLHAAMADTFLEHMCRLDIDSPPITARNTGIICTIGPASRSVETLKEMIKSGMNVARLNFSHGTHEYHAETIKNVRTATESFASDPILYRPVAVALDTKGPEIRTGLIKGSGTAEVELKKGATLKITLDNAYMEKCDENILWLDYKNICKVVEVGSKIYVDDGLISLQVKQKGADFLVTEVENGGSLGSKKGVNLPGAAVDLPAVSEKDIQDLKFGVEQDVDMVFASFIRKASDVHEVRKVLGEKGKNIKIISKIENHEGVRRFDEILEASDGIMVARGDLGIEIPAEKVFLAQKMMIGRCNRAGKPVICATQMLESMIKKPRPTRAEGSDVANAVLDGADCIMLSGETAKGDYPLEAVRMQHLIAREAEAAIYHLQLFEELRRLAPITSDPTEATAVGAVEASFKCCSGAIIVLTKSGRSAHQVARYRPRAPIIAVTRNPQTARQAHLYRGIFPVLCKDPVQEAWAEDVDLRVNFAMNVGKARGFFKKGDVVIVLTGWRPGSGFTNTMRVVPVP
# NCI-H1299 = assay: Antiproliferative activity against human H1299 cells assessed as reduction in cell growth incubated for 72 hrs by CellTiter-Glo assay; format: functional, cell-based; conditions: NCI-H1299, 72 h
# Method in brief: (§2)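 Cells (H1299 in RPMI 1640; HCT116 and A375 in DMEM; 10% FBS, 37 °C, 5% CO2) plated at 2000 per well, left 24 h, then exposed to ten concentrations or DMSO for 72 h. CellTiter-Glo added, 30 min at room temperature in dark, luminescence read. IC50 fitted from triplicate experiments.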
# HCT-116 = assay: Antiproliferative activity against human HCT116 cells assessed as reduction in cell growth incubated for 72 hrs by CellTiter-Glo assay; format: functional, cell-based; conditions: HCT-116, 72 h; method in brief: as §2
# A-375 [3] = assay: Antiproliferative activity against human A375 cells assessed as reduction in cell growth incubated for 72 hrs by CellTiter-Glo assay; format: functional, cell-based; conditions: A-375, 72 h; method in brief: as §2
# [4] = Cytotoxicity against human HELF cells assessed as reduction in cell viability incubated for 72 hrs by CellTiter-Glo assay; format: cell-based
# C2C12 = assay: Cytotoxicity against mouse C2C12 cells assessed as reduction in cell viability incubated for 72 hrs by CellTiter-Glo assay; format: cell-based; conditions: C2C12, 72 h
# [5] = Cytotoxicity against mouse C2C12 cells assessed as reduction in cell viability at 20 uM incubated for 72 hrs by CellTiter-Glo assay relative to control; format: cell-based; conditions: read-out: INH
# [6] = biological target: Serine/threonine-protein kinase B-raf (Homo sapiens) (UniProt P15056); assay: Inhibition of B-raf (unknown origin) at 10 uM
# Method in brief: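 B-raf tested by single-point binding at 10 μM.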
# A-375 [7] = assay: Antitumor activity in human A375 cells xenografted in BALB/C mouse assessed as reduction in tumor volume at 50 mg/kg, po bid for 14 days measured on day 22; format: functional, organism-based
# Method in brief: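 Male BALB/c athymic nude mice, six weeks old, 18–20 g, inoculated subcutaneously with A375 cells (5×10^7 cells/mL in DMEM, 0.2 mL). At 100–300 mm³ (7 days), randomized, n = 6 per group, dosed orally bid for 14 days; vehicle 0.5% CMCNa. Tumor volume ((width)²×length/2) and body weight measured 2–3 times weekly; tumors excised and weighed at day 22.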
# Homo sapiens = organism: Homo sapiens; assay: Inhibition of nuclear translocation of PKM2 in human A375 cells assessed as retardation of in nuclear accumulation of PKM2 at 1 to 4 uM incubated for 24 hrs by Hoechst staining-based immunofluorescent microscopic analysis; format: cell-based
# Method in brief: (§3)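 A375 cells seeded at 60% per well, grown 24 h at 37 °C, then treated with three concentrations, DMSO or NZT for 24 h (12 h in a separate run). Fixed 10 min in 3% PFA/0.1% glutaraldehyde, blocked overnight at 4 °C (3% BSA, 0.2% Triton X-100), stained with rabbit anti-PKM2 2 h, then secondary plus Hoechst 33258 1 h. Imaged on Operetta high content system; cytoplasmic fluorescence intensity quantified.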
# Pyruvate kinase PKM [8] = biological target: T1, Pyruvate kinase PKM; assay: Inhibition of nuclear translocation of PKM2 in human A375 cells assessed as retardation of in nuclear accumulation of PKM2 at 1 to 4 uM incubated for 12 hrs by Hoechst staining-based immunofluorescent microscopic analysis; format: cell-based; method in brief: as §3
# Target sequence in this assay (P14618 2-531 limits assumed): as above
# A-375 [9] = assay: Induction of apoptosis in human A375 cells assessed as apoptotic cells at 1 to 4 uM incubated for 24 hrs by AnnexinV-FITC/propidium iodide staining-based flow cytometric analysis relative to control; format: functional, cell-based
# Method in brief: (§4)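 A375 cells seeded at 6×10^5 per well, grown 24 h, then given fresh medium with compound for 24 h. Harvested by trypsinization, washed twice in ice-cold PBS, stained with Annexin V-FITC/PI and analysed by flow cytometry. Annexin V+/PI− scored early, Annexin V+/PI+ late apoptotic, double-negative live.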
# A-375 [10] = assay: Induction of autophagy in human A375 cells assessed as increase in LC3-1 to LC3-2 transition at 1 to 4 uM incubated for 24 hrs by immunoflourescence assay; format: functional, cell-based
# Method in brief: (§5)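 A375 cells seeded at 60% per well, then treated with compound or DMSO for 24 h. Fixed in 3% PFA/0.1% glutaraldehyde, blocked overnight at 4 °C, immunostained with rabbit anti-LC3B plus Hoechst 33258. High content imaging quantified cytoplasmic LC3B intensity and LC3B spot area.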
# A-375 [11] = assay: Anti-migration activity against human A375 cells assessed as inhibition of cell migration speed incubated for 24 hrs; format: functional, cell-based
# Method in brief: (§6)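 A375 cells seeded at 60% per well, grown 24 h, then given six concentrations or DMSO. Migration speed and accumulated distance tracked in real time by live-cell high content imaging (Operetta) over 24 h. Data from triplicate experiments.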
# A-375 [12] = assay: Inhibition of nuclear translocation of PKM2 in human A375 cells assessed as cell death of PKM2 at 4 uM incubated for 24 hrs by Hoechst staining-based fluorescent microscopic analysis; format: functional
# A-375 [13] = assay: Anti-migration activity against human A375 cells assessed as inhibition of cell migration distance incubated for 24 hrs; format: functional, cell-based; method in brief: as §6
# [14] = Cytotoxicity against human HELF cells assessed as reduction in cell viability at 20 uM incubated for 72 hrs by CellTiter-Glo assay relative to control; format: cell-based; conditions: read-out: INH
# A-375 [15] = assay: Cytotoxicity in human A375 cells assessed as reduction in cel viability at 4 uM incubated for 24 hrs; format: functional, cell-based
# A-375 [16] = assay: Induction of autophagy in human A375 cells assessed as increase inLC3B spot area at 1 to 4 uM incubated for 24 hrs by immunoflourescence assay; format: functional, cell-based; method in brief: as §5
# A-375 [17] = assay: Induction of apoptosis in human A375 cells assessed as viable cells level at 1 uM incubated for 24 hrs by AnnexinV-FITC/propidium iodide staining-based flow cytometric analysis (reference value: 89.51%); format: functional; method in brief: as §4
# A-375 [18] = assay: Induction of apoptosis in human A375 cells assessed as early apoptotic cells level at 1 uM incubated for 24 hrs by AnnexinV-FITC/propidium iodide staining-based flow cytometric analysis (reference value: 2.89%); format: functional; method in brief: as §4
# A-375 [19] = assay: Induction of apoptosis in human A375 cells assessed as late apoptotic cells level at 1 uM incubated for 24 hrs by AnnexinV-FITC/propidium iodide staining-based flow cytometric analysis (reference value: 6.64%); format: functional; method in brief: as §4
# A-375 [20] = assay: Induction of apoptosis in human A375 cells assessed as necrotic cells level at 1 uM incubated for 24 hrs by AnnexinV-FITC/propidium iodide staining-based flow cytometric analysis (reference value: 0.96%); format: functional; method in brief: as §4
# A-375 [21] = assay: Induction of apoptosis in human A375 cells assessed as viable cells level at 2 uM incubated for 24 hrs by AnnexinV-FITC/propidium iodide staining-based flow cytometric analysis (reference value: 89.51%); format: functional; method in brief: as §4
# A-375 [22] = assay: Induction of apoptosis in human A375 cells assessed as early apoptotic cells level at 2 uM incubated for 24 hrs by AnnexinV-FITC/propidium iodide staining-based flow cytometric analysis (reference value: 2.89%); format: functional; method in brief: as §4
# A-375 [23] = assay: Induction of apoptosis in human A375 cells assessed as late apoptotic cells level at 2 uM incubated for 24 hrs by AnnexinV-FITC/propidium iodide staining-based flow cytometric analysis (reference value: 6.64%); format: functional; method in brief: as §4
# A-375 [24] = assay: Induction of apoptosis in human A375 cells assessed as necrotic cells level at 2 uM incubated for 24 hrs by AnnexinV-FITC/propidium iodide staining-based flow cytometric analysis (reference value: 0.96%); format: functional; method in brief: as §4
# A-375 [25] = assay: Induction of apoptosis in human A375 cells assessed as viable cells level at 4 uM incubated for 24 hrs by AnnexinV-FITC/propidium iodide staining-based flow cytometric analysis (reference value: 89.51%); format: functional; method in brief: as §4
# A-375 [26] = assay: Induction of apoptosis in human A375 cells assessed as early apoptotic cells level at 4 uM incubated for 24 hrs by AnnexinV-FITC/propidium iodide staining-based flow cytometric analysis (reference value: 2.89%); format: functional; method in brief: as §4
# A-375 [27] = assay: Induction of apoptosis in human A375 cells assessed as late apoptotic cells level at 4 uM incubated for 24 hrs by AnnexinV-FITC/propidium iodide staining-based flow cytometric analysis (reference value: 6.64%); format: functional; method in brief: as §4
# A-375 [28] = assay: Induction of apoptosis in human A375 cells assessed as necrotic cells level at 4 uM incubated for 24 hrs by AnnexinV-FITC/propidium iodide staining-based flow cytometric analysis (reference value: 0.96%); format: functional; method in brief: as §4
# [29] = Toxicity in BALB/C mouse xenografted with human A375 cells assessed as reduction in body weight at 50 mg/kg, po bid for 14 days measured on day 22; conditions: in vivo, 336 h
# Chain of Serine/threonine-protein kinase B-raf (Homo sapiens) (P15056 whole entry): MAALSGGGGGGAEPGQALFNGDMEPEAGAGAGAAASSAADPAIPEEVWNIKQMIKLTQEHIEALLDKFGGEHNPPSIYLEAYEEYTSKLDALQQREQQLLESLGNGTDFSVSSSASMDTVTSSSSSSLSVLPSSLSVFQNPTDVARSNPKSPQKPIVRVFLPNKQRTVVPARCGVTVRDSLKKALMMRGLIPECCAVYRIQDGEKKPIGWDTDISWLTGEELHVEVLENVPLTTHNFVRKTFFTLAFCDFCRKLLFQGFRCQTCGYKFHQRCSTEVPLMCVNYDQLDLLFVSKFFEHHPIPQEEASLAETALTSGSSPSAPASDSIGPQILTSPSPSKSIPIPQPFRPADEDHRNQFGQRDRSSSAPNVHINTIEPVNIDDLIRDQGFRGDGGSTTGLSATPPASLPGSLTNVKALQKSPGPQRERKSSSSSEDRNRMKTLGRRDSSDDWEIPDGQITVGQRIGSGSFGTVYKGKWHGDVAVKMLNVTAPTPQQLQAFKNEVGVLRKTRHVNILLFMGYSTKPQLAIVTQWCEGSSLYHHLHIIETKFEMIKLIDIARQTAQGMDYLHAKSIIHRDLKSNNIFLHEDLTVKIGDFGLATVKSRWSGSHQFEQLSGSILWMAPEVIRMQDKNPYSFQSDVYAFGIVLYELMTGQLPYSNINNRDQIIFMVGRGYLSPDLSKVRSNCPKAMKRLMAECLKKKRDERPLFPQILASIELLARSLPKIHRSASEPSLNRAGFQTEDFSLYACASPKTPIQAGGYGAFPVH
smiles,measurement,setting,value
C#Cc1ccnc2[nH]cc(C(=O)CCSC(=S)NCc3cccnc3)c12,AC50,Pyruvate kinase PKM [1]; read-out: AC50,> 20000 nM
same,%max,Pyruvate kinase PKM [2],24%
O=C(CCSC(=S)NCc1cccnc1)c1c[nH]c2nccc(C3CC3)c12,AC50,Pyruvate kinase PKM [1],Not Active
same,%max,Pyruvate kinase PKM [2],inactive
O=C(CCSC(=S)NCc1cccnc1)c1cn(CC(F)F)c2ncccc12,AC50,Pyruvate kinase PKM [1]; read-out: AC50,2670 nM
same,%max,Pyruvate kinase PKM [2],149%
same,pIC50,NCI-H1299,5.64
same,pIC50,HCT-116,6.15
same,pIC50,A-375 [3],6.55
same,pIC50,[4],< 4.70
same,pIC50,C2C12,< 4.70
same,"cytotoxicity at 72 h, 20 µM",[5],46%
same,inhibition,[6],41%
same,Activity,A-375 [7],Active
same,inhibition,Homo sapiens,Dose-dependent effect
same,Activity,Pyruvate kinase PKM [8],Active
same,Activity,A-375 [9],Dose-dependent effect
same,Activity,A-375 [10],Dose-dependent effect
same,Activity,A-375 [11],Dose-dependent effect
same,inhibition,A-375 [12],Active
same,Activity,A-375 [13],Dose-dependent effect
same,"cytotoxicity at 72 h, 20 µM",[14],10%
same,Activity,A-375 [15],Active
same,Activity,A-375 [16],Dose-dependent effect
same,Activity,A-375 [17],86.39%
same,Activity,A-375 [18],3.95%
same,Activity,A-375 [19],8.09%
same,Activity,A-375 [20],1.57%
same,Activity,A-375 [21],76.9%
same,Activity,A-375 [22],14.01%
same,Activity,A-375 [23],6.98%
same,Activity,A-375 [24],2.11%
same,Activity,A-375 [25],67.24%
same,Activity,A-375 [26],18.55%
same,Activity,A-375 [27],9.76%
same,Activity,A-375 [28],4.45%
same,Activity,[29],Non-Toxic
O=C(CCSC(=S)NCc1cccnc1)c1c[nH]c2ncccc12,%max,Pyruvate kinase PKM [2],113%
same,pIC50,NCI-H1299,5.43
same,pIC50,HCT-116,5.51
same,pIC50,A-375 [3],5.99
O=C(CCSC(=S)NCc1cccnc1)c1c[nH]c2ncc(Cl)cc12,AC50,Pyruvate kinase PKM [1]; read-out: AC50,180 nM
same,%max,Pyruvate kinase PKM [2],71%
same,pIC50,NCI-H1299,5.05
same,pIC50,HCT-116,5.21
same,pIC50,A-375 [3],5.47
O=C(CCSC(=S)NCc1cccnc1)c1c[nH]c2nccc(-c3ccccc3)c12,AC50,Pyruvate kinase PKM [1]; read-out: AC50,2170 nM
same,%max,Pyruvate kinase PKM [2],28%
O=C(CCSC(=S)NCc1cccnc1)c1c[nH]c2nccc(Cl)c12,AC50,Pyruvate kinase PKM [1]; read-out: AC50,1140 nM
same,%max,Pyruvate kinase PKM [2],122%
same,pIC50,NCI-H1299,5.60
same,pIC50,HCT-116,5.69
same,pIC50,A-375 [3],6.39
O=C(CCSC(=S)NCc1cccnc1)c1cn(-c2cccs2)c2ncccc12,AC50,Pyruvate kinase PKM [1],Not Active
same,%max,Pyruvate kinase PKM [2],inactive
O=C(CCSC(=S)NCc1cccnc1)c1cnn2ncccc12,AC50,Pyruvate kinase PKM [1]; read-out: AC50,220 nM
same,%max,Pyruvate kinase PKM [2],44%
same,pIC50,NCI-H1299,5.75
same,pIC50,HCT-116,5.82
same,pIC50,A-375 [3],6.48
Cc1ccc2c(C(=O)CCSC(=S)NCc3cccnc3)c[nH]c2n1,AC50,Pyruvate kinase PKM [1],Not Active
same,%max,Pyruvate kinase PKM [2],inactive
